Data set [1] has as its system SARS-CoV-2. To be noted: cited from earlier work; for EC50, inhibit SARS-CoV-2 replications in vitro: entry inhibitors.
Data set [2] has as its system influenza. In words: Predicted anti-influenza EC50 by pEC50 = pIC50 + Log Fic. The settings on record: A549, read-out: Predicted EC50 (anti-influenza).
In a further data set the test system is ACE2. The data set is described as follows: ACE2 expression in Vero E6 cells. It is filed as cell-based. To be noted: 48 h, RNA-seq, western blot. For orientation: In western blotting, separated proteins are transferred to a membrane and probed.
In data set [3] the test system is influenza. To be noted: read-out: Observed EC50, influenza replication; A549 cells; cited from earlier work.
Data set [4] deals with SARS-CoV-2. The settings on record: hamster; cited from earlier work.
For data set [5] the following is noted: IV injection of RDV, mice.
For data set [6] the following is noted: IV injection of RDV, rhesus macaques.
For data set [7] the following is noted: IV injection of RDV, nonhuman primates; cited from earlier work.
For data set [8], the system named is SARS-CoV-2. To be noted: cited from earlier work.
Data set [9] deals with multidrug resistance-associated protein 4 (MRP4). The settings on record: ref 28 (RDV), FDA Office of Clinical Pharmacology Review (GS-441524); cited from earlier work.
A further data set deals with RdRp of SARS-CoV-2. The settings on record: read-out: IC50, inhibition of RdRp of SARS-CoV-2; active form of RDV; cited from earlier work.
The target of a further data set is SARS-CoV-2 M^pro (Severe acute respiratory syndrome coronavirus 2, UniProt P0DTD1). The settings on record: cited from earlier work.
For data set [10], the system named is SARS-CoV-2. To be noted: rhesus macaque, cited from earlier work.
A further data set has as its system Calu-3 cells. The data set is described as follows: Cytotoxicity. In kind it is cell-based. The procedure, abridged:
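Calu-3 cells were grown in medium supplemented with 1% non-essential amino acids and 1% sodium pyruvate at 37 °C, 5% CO2. Cells were seeded and cultured for 24 h, then exposed to test compound for 48 h. CCK8 solution was added at 10% and incubated 15 min to read viability.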

Structures are written as SMILES. Entries after “also recorded” stand apart in the source; their conditions may differ. Read-outs that look alike come from different tables or passages of the source.

For `CCN(CC)CCCC(C)Nc1ccnc2cc(Cl)ccc12` (centres unmarked) [CQ, Chloroquine], the “Drug accumulation with verapamil (P-gp inhibitor)” value with Vero E6 cells is given as “facilitated accumulation”. Further, the “EC50, inhibit SARS-CoV-2 replications in vitro” value in the data set with SARS-CoV-2 [1] was “low micromolar”.
As for `NC(=O)c1nc(F)c[nH]c1=O` [FAV, Favipiravir], the EC50 in the data set on influenza [2] is 3.2 µM; in the data set with SARS-CoV-2 [1] (read-out: Observed EC50, SARS-CoV-2 replication, Vero E6), 65 to 400 µM; with influenza [3] it was 3 µM. Further, in the data set with ACE2, the ACE2 expression entry is recorded as “reduced angiotensin-converting enzyme 2 (ACE2) expression”. The Fic with Vero E6 cells (Vero E6, Fic = fu,cell x Kp) worked out at 0.03371; with A549 cells it was 0.03145. Moreover, the “Drug accumulation with verapamil (P-gp inhibitor)” value in the data set on Vero E6 cells (Vero E6 cells) was “increased FAV accumulation”. The “Infectious titers in the lung” value with SARS-CoV-2 [4] is “reduction of infectious titers in the lung”.
With `N#C[C@@]1(c2ccc3c(N)ncnn23)O[C@H](CO)[C@@H](O)[C@H]1O` [GS-441524], the “Lung concentration of GS-441524 relative to its predicted EC50” value in data set [5] and in [6] was 10 fold in each case. Further, the “Bloodstream concentration of GS-441524 relative to RDV” value in [7] is 1000 fold. Moreover, in the data set on SARS-CoV-2 [8] (oral administration of GS-441524, mouse model), the “SARS-CoV-2 replication in vivo” value was “inhibit SARS-CoV-2 replication in vivo”. Besides, the “Substrate of MRP4” value in data set [9] was “not a substrate”.
Regarding `N#C[C@@]1(c2ccc3c(N)ncnn23)O[C@H](COP(=O)(O)OP(=O)(O)OP(=O)(O)O)[C@@H](O)[C@H]1O` [GS-443902], in the data set with RdRp of SARS-CoV-2, the IC50 is 0.032 µM.
As for `CCN(CCO)CCCC(C)Nc1ccnc2cc(Cl)ccc12` (centres unmarked) [HCQ, hydroxychloroquine], the “Drug accumulation with verapamil (P-gp inhibitor)” value in the data set on Vero E6 cells (Vero E6 cells) is on record as “facilitated accumulation”. Also, on SARS-CoV-2 M^pro, the “Inhibition of M^pro activities at 200 μM” value is listed as “slightly inhibited”. Moreover, the “EC50, inhibit SARS-CoV-2 replications in vitro” value in the data set on SARS-CoV-2 [1] is on record as “low micromolar”. The “Infectious titers in lungs” value with SARS-CoV-2 [10] and with SARS-CoV-2 [4] was “failed to reduce infectious titers” each time.
On to `CCC(CC)COC(=O)[C@H](C)N[P@](=O)(OC[C@H]1O[C@@](C#N)(c2ccc3c(N)ncnn23)[C@H](O)[C@@H]1O)Oc1ccccc1` [RDV, Remdesivir], for which, in the data set on Vero E6 cells (Vero E6 cells), the “Drug accumulation with ceefourin (MRP4 inhibitor)” value is “significantly increased RDV accumulation” and the “Drug accumulation with verapamil (P-gp inhibitor)” value was “significantly increased RDV accumulation”. In the data set on A549-ACE2 cells, the “Drug accumulation with ceefourin (MRP4 inhibitor)” value is “Neither verapamil nor ceefourin changed RDV accumulation” and the “Drug accumulation with verapamil (P-gp inhibitor)” value was “Neither verapamil nor ceefourin changed RDV accumulation”. In addition, the “Virus titer in the lung / antiviral activity in vivo” value in the data set on SARS-CoV-2 [8] (RDV, mouse) is listed as “successfully reduce virus titer in the lung; also recorded: strong antiviral activities”. Also, in the data set on SARS-CoV-2 [10] (RDV), the “Antiviral activity in vivo” value was “strong antiviral activities”. Further, in data set [9], the “Substrate of MRP4” value is given as “substrate”.
For the compound `COc1ccc(CCN(C)CCCC(C#N)(c2ccc(OC)c(OC)c2)C(C)C)cc1OC` (centres unmarked) [verapamil], the Cytotoxicity result in the data set with Calu-3 cells is recorded as “strong cytotoxicity”.

Usually EC50 stands for the concentration that produces a half-maximal response. Usually IC50 stands for the concentration needed to halve the response being measured.

The record behind these values is PMC9753181 (ACS Omega, 2022).
